These compounds were tested against T1, Glucose-dependent insulinotropic receptor (Homo sapiens, UniProt Q8TDV5) (assay: Agonist activity at recombinant human GPR119 expressed in HEK293 cells after 24 hrs by steady-glo luciferase assay).
T1 sequence (Q8TDV5 whole entry): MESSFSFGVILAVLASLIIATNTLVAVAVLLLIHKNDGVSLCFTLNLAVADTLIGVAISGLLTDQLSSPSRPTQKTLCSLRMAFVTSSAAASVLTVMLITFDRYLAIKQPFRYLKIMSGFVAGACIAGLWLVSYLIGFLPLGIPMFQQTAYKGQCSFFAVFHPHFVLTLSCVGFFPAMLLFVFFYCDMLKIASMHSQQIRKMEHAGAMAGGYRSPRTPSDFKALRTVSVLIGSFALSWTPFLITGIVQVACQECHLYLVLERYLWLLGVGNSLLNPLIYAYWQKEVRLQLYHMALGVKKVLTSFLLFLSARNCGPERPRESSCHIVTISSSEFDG
Type: cell-based
Outline: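 HEK-293 cells stably carrying GPR119 plus a CRE-luciferase reporter, seeded at 10,000 cells/well and cultured 24 h before compound addition at 0.1 nM to 1mM. DMSO served as negative control and AR231453 as reference agonist. Luciferase signal was read after a further 24 h as a surrogate for cAMP elevation.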
For `CC(C)(C)OC(=O)N1CCN(C(=O)c2cn(-c3ccc(C(F)(F)F)cc3)nn2)CC1`, the EC50 was 13.6 nM. `CC(C)(C)OC(=O)N1CCN(C(=O)c2cn(-c3ccc(S(C)(=O)=O)cc3F)nn2)CC1` was tested, and the EC50 was 12.4 nM. `CC(C)(C)OC(=O)N1CCN(C(=O)c2cn(-c3ccc(C(F)(F)F)cc3Cl)nn2)CC1` was tested, and the EC50 was 8.78 nM. `CC(C)(C)OC(=O)N1CCC(OC(=O)c2cn(-c3ccc(S(C)(=O)=O)cc3F)nn2)CC1` was tested, and the EC50 was 14 nM. `CC(C)(C)OC(=O)N1CCN(C(=O)c2cn(-c3ccc(S(C)(=O)=O)cc3)nn2)CC1` gave an EC50 of 3.12 nM. `CC(C)(C)OC(=O)N1CCC(OC(=O)c2cn(-c3nc4ccccc4s3)nn2)CC1` gave an EC50 of 8.17 nM. `CC(C)(C)OC(=O)N1CCN(C(=O)c2cn(-c3nc4ccccc4s3)nn2)CC1` gave an EC50 of 7.12 nM. `CC(C)c1noc(C2CCN(c3ncnc(Nc4ccc(S(C)(=O)=O)cc4F)c3[N+](=O)[O-])CC2)n1` gave an EC50 of 4.78 nM. For `CC(C)(C)OC(=O)N1CCC(OC(=O)c2cn(-c3ccc(C(F)(F)F)cc3Cl)nn2)CC1`, the EC50 was 11.1 nM. With `CC(C)(C)OC(=O)N1CCC(OC(=O)c2cn(-c3ccc(Cl)c(C(F)(F)F)c3)nn2)CC1` the EC50 was 12.3 nM. In the case of `CC(C)(C)OC(=O)N1CCC(OC(=O)c2cn(-c3ccc(S(C)(=O)=O)cc3)nn2)CC1`, the EC50 is reported as 3.67 nM. `CC(C)(C)OC(=O)N1CCN(C(=O)c2cn(-c3ccc(C#N)cc3F)nn2)CC1` was tested, and the EC50 was 4.21 nM. `CC(C)(C)OC(=O)N1CCC(OC(=O)c2cn(-c3ccc(C#N)cc3F)nn2)CC1` was tested, and the EC50 was 3.59 nM. For `CC(C)(C)OC(=O)N1CCN(C(=O)c2cn(-c3ccc(Cl)c(C(F)(F)F)c3)nn2)CC1`, the EC50 was 12.3 nM. `CC(C)(C)OC(=O)N1CCC(OC(=O)c2cn(-c3ccc(C(F)(F)F)cc3)nn2)CC1` showed an EC50 of 10.4 nM.
